Measurements: ChEMBL document CHEMBL1155442, “Click chemistry approach to new N-substituted aminocyclitols as potential pharmacological chaperones for Gaucher disease” (J Med Chem, 2010)
Calls of active or inactive are those of the source. No cut-off for these calls is given here.

Assays:
[1] = target: T1, Lysosomal acid glucosylceramidase (Homo sapiens) (UniProt P04062); experiment: Binding affinity to recombinant beta-glucocerebrosidase assessed as enzymatic activity at 25 uM after 60 mins by thermal stabilization assay relative to control
T1 sequence (whole entry): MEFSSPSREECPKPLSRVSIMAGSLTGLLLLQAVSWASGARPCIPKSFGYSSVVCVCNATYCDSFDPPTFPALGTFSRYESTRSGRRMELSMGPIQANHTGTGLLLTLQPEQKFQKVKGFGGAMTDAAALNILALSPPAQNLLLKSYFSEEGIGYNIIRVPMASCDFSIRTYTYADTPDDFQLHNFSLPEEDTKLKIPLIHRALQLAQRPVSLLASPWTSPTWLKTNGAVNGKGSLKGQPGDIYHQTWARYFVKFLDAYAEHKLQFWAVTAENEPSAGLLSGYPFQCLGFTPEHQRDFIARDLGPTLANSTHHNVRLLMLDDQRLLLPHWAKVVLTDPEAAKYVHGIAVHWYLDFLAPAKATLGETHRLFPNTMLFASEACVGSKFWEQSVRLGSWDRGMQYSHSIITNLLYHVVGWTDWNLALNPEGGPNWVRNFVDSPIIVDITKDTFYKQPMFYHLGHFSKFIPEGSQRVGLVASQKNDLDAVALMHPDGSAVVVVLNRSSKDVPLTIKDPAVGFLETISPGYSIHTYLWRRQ
Procedure, shortened: (§1)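 Recombinant GCase (imiglucerase, 2 mg/mL aliquots) held at pH 7.4 and 48 °C with 0 (control) or 10–150 μM compound. At 20, 40 or 60 min, acetate-phosphate buffer (pH 5.0) and 4 mM 4-methylumbelliferyl β-D-glucoside in McIlvaine pH 5.2 added. Incubated 10 min at 37 °C with 0.1% Triton X-100 and 0.2% taurodeoxycholic acid. Stopped with glycine pH 10.6; 4-MU fluorescence read. Activity expressed relative to enzyme at 37 °C.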

[2] = target: T2, Lysosomal acid glucosylceramidase (Homo sapiens, UniProt P04062); experiment: Inhibition of recombinant beta-glucocerebrosidase after 10 mins by fluorimetry
T2 sequence (P04062 whole entry): T1 sequence (whole entry)
Procedure, shortened: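 Imiglucerase (0.1 mg/mL stock) in McIlvaine buffer, pH 5.2 or 7.4, with 0.2% sodium taurocholate and 0.1% Triton X-100. Preincubated 30 min at 37 °C with or without inhibitor. Then 4 mM 4-methylumbelliferyl-β-D-glucopyranoside added for 10 min at 37 °C. Stopped with glycine/NaOH pH 10.6; 4-MU read at ex 355/em 460 nm. IC50 from % activity vs log[I], at least five concentrations.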

[3] = target: T1, Lysosomal acid glucosylceramidase (Homo sapiens); experiment: Binding affinity to recombinant beta-glucocerebrosidase assessed as enzymatic activity at 100 uM after 40 mins by thermal stabilization assay relative to control
[4] = target: T1, Lysosomal acid glucosylceramidase (Homo sapiens); experiment: Binding affinity to recombinant beta-glucocerebrosidase assessed as enzymatic activity at 10 uM after 20 mins by thermal stabilization assay relative to control; procedure, shortened: as §1
[5] = target: T1, Lysosomal acid glucosylceramidase (Homo sapiens); experiment: Binding affinity to recombinant beta-glucocerebrosidase assessed as enzymatic activity at 25 uM after 40 mins by thermal stabilization assay relative to control; procedure, shortened: as §1
[6] = target: T1, Lysosomal acid glucosylceramidase (Homo sapiens); experiment: Inhibition of beta-glucocerebrosidase in human fibroblast at 20 uM after 24 hrs by fluorescence assay
Procedure, shortened: (§2)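 Wild-type human fibroblasts exposed to compound for 24 h (10, 20 or 50 μM, as listed) with 5 mM substrate. Cellular GCase activity then measured.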

[7] = target: T2, Lysosomal acid glucosylceramidase; experiment: Competitive inhibition of beta-glucocerebrosidase at pH 5.2 by Lineweaver-Burke plot analysis
[8] = Cytotoxicity against human fibroblast after 24 hrs by MTT assay; format: cell-based; settings: human fibroblasts
[9] = target: T1, Lysosomal acid glucosylceramidase (Homo sapiens); experiment: Binding affinity to recombinant beta-glucocerebrosidase assessed as enzymatic activity at 100 uM after 20 mins by thermal stabilization assay relative to control
[10] = target: T1, Lysosomal acid glucosylceramidase (Homo sapiens); experiment: Binding affinity to recombinant beta-glucocerebrosidase assessed as enzymatic activity at 150 uM after 60 mins by thermal stabilization assay relative to control
[11] = target: T1, Lysosomal acid glucosylceramidase (Homo sapiens); experiment: Binding affinity to recombinant beta-glucocerebrosidase assessed as enzymatic activity at 10 uM after 60 mins by thermal stabilization assay relative to control; procedure, shortened: as §1
[12] = target: T3, Beta-galactosidase (Bos taurus) (UniProt Q58D55); experiment: Inhibition of bovine liver beta-galactosidase at 0.1 mM
T3 sequence (whole entry): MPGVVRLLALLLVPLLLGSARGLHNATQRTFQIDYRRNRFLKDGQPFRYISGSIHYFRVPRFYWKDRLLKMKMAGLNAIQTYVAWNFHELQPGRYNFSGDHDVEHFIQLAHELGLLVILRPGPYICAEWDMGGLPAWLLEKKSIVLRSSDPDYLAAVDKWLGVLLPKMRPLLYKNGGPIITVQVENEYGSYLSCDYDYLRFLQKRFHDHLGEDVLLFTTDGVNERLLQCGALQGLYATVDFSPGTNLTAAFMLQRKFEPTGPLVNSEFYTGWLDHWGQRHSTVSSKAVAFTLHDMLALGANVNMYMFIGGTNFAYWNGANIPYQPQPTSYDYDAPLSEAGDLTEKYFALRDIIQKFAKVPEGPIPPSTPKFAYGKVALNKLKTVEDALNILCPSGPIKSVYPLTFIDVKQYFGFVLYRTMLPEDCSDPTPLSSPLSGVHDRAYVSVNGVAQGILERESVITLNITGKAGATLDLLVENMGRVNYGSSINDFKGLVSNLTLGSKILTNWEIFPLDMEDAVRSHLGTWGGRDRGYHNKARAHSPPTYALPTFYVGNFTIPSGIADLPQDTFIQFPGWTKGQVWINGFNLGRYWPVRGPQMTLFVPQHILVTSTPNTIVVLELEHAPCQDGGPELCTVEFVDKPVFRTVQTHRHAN

Prunus dulcis = experiment: Inhibition of sweet almond beta-glucosidase at 0.1 mM
[13] = target: T2, Lysosomal acid glucosylceramidase; experiment: Inhibition of recombinant beta-glucocerebrosidase at pH 7.4 after 10 mins by fluorimetry
Oryza sativa [14] = experiment: Inhibition of rice alpha-galactosidase at 0.1 mM
[15] = target: T1, Lysosomal acid glucosylceramidase (Homo sapiens); experiment: Binding affinity to recombinant beta-glucocerebrosidase assessed as enzymatic activity at 100 uM after 60 mins by thermal stabilization assay relative to control
[16] = target: T1, Lysosomal acid glucosylceramidase (Homo sapiens); experiment: Inhibition of beta-glucocerebrosidase in human fibroblast at 50 uM after 24 hrs by fluorescence assay; procedure, shortened: as §2
[17] = target: T1, Lysosomal acid glucosylceramidase (Homo sapiens); experiment: Binding affinity to recombinant beta-glucocerebrosidase assessed as enzymatic activity at 50 uM after 40 mins by thermal stabilization assay relative to control
Oryza sativa [18] = experiment: Inhibition of rice alpha-glucosidase at 0.1 mM
[19] = target: T1, Lysosomal acid glucosylceramidase (Homo sapiens); experiment: Binding affinity to recombinant beta-glucocerebrosidase assessed as enzymatic activity at 150 uM after 20 mins by thermal stabilization assay relative to control
[20] = target: T1, Lysosomal acid glucosylceramidase (Homo sapiens); experiment: Binding affinity to recombinant beta-glucocerebrosidase assessed as enzymatic activity at 50 uM after 20 mins by thermal stabilization assay relative to control
[21] = target: T2, Lysosomal acid glucosylceramidase; experiment: Inhibition of recombinant beta-glucocerebrosidase at pH 5.2 after 10 mins by fluorimetry
[22] = Dissociation constant, pKa of the compound; format: physicochemical
[23] = target: T1, Lysosomal acid glucosylceramidase (Homo sapiens); experiment: Binding affinity to recombinant beta-glucocerebrosidase assessed as enzymatic activity at 25 uM after 20 mins by thermal stabilization assay relative to control; procedure, shortened: as §1
Saccharomyces cerevisiae = experiment: Inhibition of yeast alpha-glucosidase at 0.1 mM
[24] = target: T1, Lysosomal acid glucosylceramidase (Homo sapiens); experiment: Inhibition of beta-glucocerebrosidase in human fibroblast at 10 uM after 24 hrs by fluorescence assay; procedure, shortened: as §2
[25] = target: T1, Lysosomal acid glucosylceramidase (Homo sapiens); experiment: Binding affinity to recombinant beta-glucocerebrosidase assessed as enzymatic activity at 10 uM after 40 mins by thermal stabilization assay relative to control; procedure, shortened: as §1
[26] = target: T1, Lysosomal acid glucosylceramidase (Homo sapiens); experiment: Binding affinity to recombinant beta-glucocerebrosidase assessed as enzymatic activity at 50 uM after 60 mins by thermal stabilization assay relative to control
[27] = target: T1, Lysosomal acid glucosylceramidase (Homo sapiens); experiment: Binding affinity to recombinant beta-glucocerebrosidase assessed as enzymatic activity at 150 uM after 40 mins by thermal stabilization assay relative to control
[28] = Selectivity index, ratio of CC50 for human fibroblast to Ki for beta-glucocerebrosidase
[29] = Cytotoxicity against human fibroblast at 300 uM after 24 hrs by MTT assay; format: cell-based
[30] = target: T1, Lysosomal acid glucosylceramidase (Homo sapiens); settings: 0.1 to 0.25 uM

Row | SMILES | fold change (FC) [1] | IC50 [2] [nM] | fold change (FC) [3] | fold change (FC) [4] | fold change (FC) [5] | inhibition [6] [%] | Ki [7] [nM] | fold change (FC) [9] | fold change (FC) [10] | fold change (FC) [11] | inhibition [12] | inhibition (Prunus dulcis) | IC50 [13] [nM] | inhibition (Oryza sativa [14]) | fold change (FC) [15] | inhibition [16] | fold change (FC) [17] | inhibition (Oryza sativa [18]) | fold change (FC) [19] | fold change (FC) [20] | also measured
1 | CCCCCCCCCCCCn1cc(CN[C@H]2[C@H](O)[C@@H](O)[C@H](O)[C@@H](O)[C@@H]2O)nn1 | 23.2 | 30.2 | 12.8 | 2.65 | 9.42 | 90 | 60 | 3.41 | 26.2 | 18.7 | inactive | inactive | 60 | inactive | 28.7 | Toxic | 10.9 | inactive | 3.21 | 3.11 | CC50 at 24 h [8]: 55000 nM; IC50 [21]: 30 nM; pKa [22]: 7.1; fold change (FC) [23]: 2.97; inhibition (Saccharomyces cerevisiae): inactive; inhibition [24]: 87%; fold change (FC) [25]: 8.48; fold change (FC) [26]: 24.9; fold change (FC) [27]: 11.5; Selectivity Index [28]: 916
2 | CCCCCCCCCCn1cc(CN[C@H]2[C@H](O)[C@@H](O)[C@H](O)[C@@H](O)[C@@H]2O)nn1 | 10.2 | 93.3 | 8.88 | 1.55 | 5.95 | 71 | 90 | 2.91 | 25.9 | 4.19 | inactive | inactive | 90 | inactive | 20.9 | 90% | 8.33 | inactive | 3.24 | 2.7 | Activity [29]: Non-toxic; IC50 [21]: 100 nM; pKa [22]: 7.1; fold change (FC) [23]: 2.21; inhibition (Saccharomyces cerevisiae): inactive; inhibition [24]: 58%; fold change (FC) [25]: 3.56; fold change (FC) [26]: 17.2; fold change (FC) [27]: 10.5; Selectivity Index [28]: >=3300; inhibition [30]: Active
